K, half-life and T1/2 data for seven compounds are collected here from ChEMBL document CHEMBL1124188, “Soft drugs. 7. Soft beta-blockers for systemic and ophthalmic use” (J Med Chem, 1988).

The species named for data set [1] is Homo sapiens. The data set can be described thus: In vitro hydrolytic rate constant determined in human blood. The data set is classed as ADME. The essentials:
(§1)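 Compounds were placed in human blood, and samples were withdrawn over time. Each sample was mixed at once with ice-cold acetonitrile and centrifuged. The supernatant was analysed by reverse-phase C18 HPLC with variable-wavelength UV detection. Disappearance was treated as pseudo-first-order. Values are the mean of at least four runs ± SE of the mean.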

The nature of data set [2]: (§2) Half life period determined in human blood. The data set is classed as ADME, organism-based. The method in brief:
as §1

For data set [3], the species on record is Homo sapiens. The data set is described as §2. The data set is classed as ADME, organism-based. The conditions noted are these: in vitro. The method in brief: as §1

In the case of `CC(C)NCC(O)COc1ccc(CC(=O)OCC(=O)OC2CCCCC2)cc1` (centres undefined), the K in the data set filed under Homo sapiens [1] came to 0.154 min⁻¹. The compound further had a half-life in data set [2] (human blood) of 4.5 min.
`CC(C)NCC(O)COc1ccc(CC(=O)OCC23CC4CC(CC(C4)C2)C3)cc1` (centres undefined): the K in the data set filed under Homo sapiens [1] came to 0.015 min⁻¹. The compound also returned a half-life in data set [2] (human blood) of 46.2 min.
The matching figures for `CC(C)NCC(O)COc1ccc(CC(=O)OC2CC3CCC2(C)C3(C)C)cc1` (centres undefined): 0.0009 min⁻¹ and 770 min.
Take `CC(C)NCC(O)COc1ccc(CC(=O)OC2CC3CCC2C3)cc1` (stereo in doubt; 3e): the K in the data set listed under Homo sapiens [1] amounted to 35000 min⁻¹. The T1/2 in the data set listed under Homo sapiens [3] worked out at 19.8 min.
In the data set listed under Homo sapiens [1], `CC(C)NCC(O)COc1ccc(CC(=O)OC2CC3CCC2C3)cc1` (stereo in doubt; 3f) showed a K of 0.02 min⁻¹. In addition, the half-life in data set [2] (human blood) is 34.6 min.
In the data set filed under Homo sapiens [1], `CC(C)NCC(O)COc1ccc(CC(=O)OCCC23CC4CC(CC(C4)C2)C3)cc1` (centres undefined) [ADAPROLOL] registered a K of 0.1 min⁻¹. Further, the half-life in data set [2] worked out at 6.9 min.
Take `COC(=O)CCc1ccc(OCC(O)CNC(C)C)cc1` (centres undefined) [ESMOLOL]: the K in the data set filed under Homo sapiens [1] is 0.0033 min⁻¹. This compound displayed a T1/2 in the data set filed under Homo sapiens [3] of 210 min.

What is called half-life is how long it takes for the measured level to halve.
